According to ChEMBL document CHEMBL2434951, “Synthesis and antimicrobial activity of polyhalobenzonitrile quinazolin-4(3H)-one derivatives” (2013):
≈ marks a conversion by molar mass, not a printed value. Calls of active or inactive are those of the source. The rule behind the calls is not given here.

What was measured:
Format in all cases: functional
Candida albicans = experiment: Antifungal activity against Candida albicans ATCC 10231 assessed as growth inhibition at 1000 ug/mL after 24 hrs by disk diffusion assay; settings: for zone of inhibition at 1000 µg/mL: ATCC 10231, 24 h, read-out: DIZ
Outline: (§1)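 Disk diffusion on nutrient agar, inoculum spread evenly. Disks of 6 mm Whatman No. 1 paper, dry-heat sterilized at 121 °C for 1 h, soaked in test compound at 1000 (micro)g/mL. Norfloxacin and chlorothalonil disks as positive controls, DMSO disks as negative control. Plates incubated 24 h at 37 °C. Inhibition zone diameter measured in mm.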

Pseudomonas aeruginosa [1] = experiment: Antibacterial activity against Pseudomonas aeruginosa ATCC 15442 assessed as growth inhibition at 1000 ug/mL after 24 hrs by disk diffusion assay; settings: for zone of inhibition at 1000 µg/mL: ATCC 15442, 24 h, read-out: DIZ; outline: as §1
Escherichia coli [2] = experiment: Antibacterial activity against Escherichia coli ATCC 8099 assessed as growth inhibition at 1000 ug/mL after 24 hrs by disk diffusion assay; settings: for zone of inhibition at 1000 µg/mL: ATCC 8099, 24 h, read-out: DIZ; outline: as §1
Staphylococcus aureus [3] = experiment: Antibacterial activity against Staphylococcus aureus ATCC 6538 assessed as growth inhibition at 1000 ug/mL after 24 hrs by disk diffusion assay; settings: for zone of inhibition at 1000 µg/mL: ATCC 6538, 24 h, read-out: DIZ; outline: as §1
Bacillus cereus [4] = experiment: Antibacterial activity against Bacillus cereus ATCC 14579 assessed as growth inhibition at 1000 ug/mL after 24 hrs by disk diffusion assay; settings: for zone of inhibition at 1000 µg/mL: ATCC 14579, 24 h, read-out: DIZ; outline: as §1
Pseudomonas aeruginosa [5] = experiment: Antibacterial activity against Pseudomonas aeruginosa ATCC 15442 assessed as growth inhibition after 24 hrs by liquid dilution method
Outline: (§2)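 Liquid (tube) dilution. Compounds and positive controls in DMSO at 11 concentrations from 0.98 upward. Each tube held 1 mL compound solution plus bacterial or fungal inoculum and sterile water. Incubated 24 h, then checked for turbidity; MIC is the lowest concentration without growth. Chlorothalonil, norfloxacin and fluconazole as standards.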

Staphylococcus aureus [6] = experiment: Antibacterial activity against Staphylococcus aureus ATCC 6538 assessed as growth inhibition after 24 hrs by liquid dilution method; outline: as §2
Escherichia coli [7] = experiment: Antibacterial activity against Escherichia coli ATCC 8099 assessed as growth inhibition after 24 hrs by liquid dilution method; outline: as §2
Bacillus cereus [8] = experiment: Antibacterial activity against Bacillus cereus ATCC 14579 assessed as growth inhibition after 24 hrs by liquid dilution method; outline: as §2

Row | SMILES | MIC (Pseudomonas aeruginosa [5]; ATCC 15442, 24 h) | MIC (Staphylococcus aureus [6]; ATCC 6538, 24 h) | MIC (Escherichia coli [7]; ATCC 8099, 24 h) | MIC (Bacillus cereus [8]; ATCC 14579, 24 h) | MIC (Pseudomonas aeruginosa [5]) | MIC (Staphylococcus aureus [6]) | MIC (Escherichia coli [7]) | MIC (Bacillus cereus [8]) | diameter of the inhibition zone (DIZ) (Candida albicans) | diameter of the inhibition zone (DIZ) (Pseudomonas aeruginosa [1]) | diameter of the inhibition zone (DIZ) (Escherichia coli [2]) | diameter of the inhibition zone (DIZ) (Staphylococcus aureus [3]) | diameter of the inhibition zone (DIZ) (Bacillus cereus [4]) | zone of inhibition at 1000 µg/mL (Candida albicans) | zone of inhibition at 1000 µg/mL (Pseudomonas aeruginosa [1]) | zone of inhibition at 1000 µg/mL (Escherichia coli [2]) | zone of inhibition at 1000 µg/mL (Staphylococcus aureus [3]) | zone of inhibition at 1000 µg/mL (Bacillus cereus [4])
1 | Cc1ccc(Nc2ccc(N)c3nc[nH]c(=O)c23)cc1 | – | – | – | – | – | – | – | – | inactive | inactive | inactive | inactive | inactive | – | – | – | – | –
2 | Cc1ccc(Nc2ccc(N)c3nc[nH]c(=O)c23)cc1C | – | – | – | – | – | – | – | – | inactive | inactive | inactive | – | inactive | – | – | – | 6.5 mm | –
3 | Nc1ccc(N2CCCCC2)c2c(=O)[nH]cnc12 | – | – | – | – | – | – | – | – | inactive | inactive | – | inactive | inactive | – | – | 7.8 mm | – | –
4 | Cc1cc(C)cc(Nc2ccc(N)c3nc[nH]c(=O)c23)c1 | – | – | – | – | – | – | – | – | inactive | – | inactive | inactive | – | – | 6.3 mm | – | – | 6 mm
5 | Cc1cccc(Nc2ccc(N)c3nc[nH]c(=O)c23)c1 | – | – | – | – | – | – | – | – | inactive | inactive | – | inactive | inactive | – | – | 6.5 mm | – | –
6 | CCN(CC)c1ccc(Nc2c(Cl)c(Cl)c(C#N)c(Cl)c2C#N)c2nc[nH]c(=O)c12 | – | – | – | – | – | – | – | – | inactive | – | – | – | – | – | 7.5 mm | 6 mm | 7.7 mm | 6 mm
7 | CCN(CC)c1ccc(N)c2nc[nH]c(=O)c12 | – | – | – | – | – | – | – | – | inactive | – | – | – | – | – | 7.5 mm | 6 mm | 7.3 mm | 6 mm
8 | Cc1ccc(Nc2c(Cl)c(Cl)c(C#N)c(Cl)c2C#N)c(Nc2ccc([N+](=O)[O-])c3nc[nH]c(=O)c23)c1 | 417 µg/mL (≈ 771 µM) | 500 µg/mL (≈ 925 µM) | 417 µg/mL (≈ 771 µM) | 52.1 µg/mL (≈ 96.3 µM) | – | – | – | – | – | – | – | – | – | 7.5 mm | 9.5 mm | 9 mm | 9.3 mm | 10.7 mm
9 | Nc1ccc(Nc2ccc(Cl)cc2)c2c(=O)[nH]cnc12 | – | – | – | – | – | – | – | – | inactive | inactive | inactive | inactive | inactive | – | – | – | – | –
10 | CN(C)c1ccc(N)c2nc[nH]c(=O)c12 | – | – | – | – | – | – | – | – | inactive | inactive | – | inactive | inactive | – | – | 8.5 mm | – | –
11 | Nc1ccc(Nc2ccc(F)cc2)c2c(=O)[nH]cnc12 | – | – | – | – | – | – | – | – | inactive | – | inactive | inactive | – | – | 6 mm | – | – | 6 mm
12 | Nc1ccccc1Nc1ccc([N+](=O)[O-])c2nc[nH]c(=O)c12 | – | – | – | – | – | – | – | – | inactive | inactive | – | inactive | inactive | – | – | 7.8 mm | – | –

The next lines start with results.

Row | MIC (Pseudomonas aeruginosa [5]; ATCC 15442, 24 h) | MIC (Staphylococcus aureus [6]; ATCC 6538, 24 h) | MIC (Escherichia coli [7]; ATCC 8099, 24 h) | MIC (Bacillus cereus [8]; ATCC 14579, 24 h) | MIC (Pseudomonas aeruginosa [5]) | MIC (Staphylococcus aureus [6]) | MIC (Escherichia coli [7]) | MIC (Bacillus cereus [8]) | SMILES | diameter of the inhibition zone (DIZ) (Candida albicans) | diameter of the inhibition zone (DIZ) (Pseudomonas aeruginosa [1]) | diameter of the inhibition zone (DIZ) (Escherichia coli [2]) | diameter of the inhibition zone (DIZ) (Staphylococcus aureus [3]) | diameter of the inhibition zone (DIZ) (Bacillus cereus [4]) | zone of inhibition at 1000 µg/mL (Candida albicans) | zone of inhibition at 1000 µg/mL (Pseudomonas aeruginosa [1]) | zone of inhibition at 1000 µg/mL (Escherichia coli [2]) | zone of inhibition at 1000 µg/mL (Staphylococcus aureus [3]) | zone of inhibition at 1000 µg/mL (Bacillus cereus [4])
13 | 417 µg/mL (≈ 807 µM) | 4.7 µg/mL (≈ 9.11 µM) | 333 µg/mL (≈ 646 µM) | 83.3 µg/mL (≈ 161 µM) | – | – | – | – | N#Cc1c(Cl)c(Cl)c(Nc2ccc(Nc3ccc(Cl)cc3)c3c(=O)[nH]cnc23)c(C#N)c1Cl | – | – | – | – | – | 9.5 mm | 9.5 mm | 9 mm | 8.8 mm | 9 mm
14 | 417 µg/mL (≈ 1560 µM) | 250 µg/mL (≈ 939 µM) | 250 µg/mL (≈ 939 µM) | 167 µg/mL (≈ 626 µM) | – | – | – | – | Cc1ccccc1Nc1ccc(N)c2nc[nH]c(=O)c12 | – | – | – | – | – | 10 mm | 8.5 mm | 9 mm | 8 mm | 6 mm
15 | 250 µg/mL (≈ 991 µM) | 208 µg/mL (≈ 824 µM) | 208 µg/mL (≈ 826 µM) | 125 µg/mL (≈ 495 µM) | – | – | – | – | Nc1ccc(Nc2ccccc2)c2c(=O)[nH]cnc12 | inactive | – | inactive | inactive | – | – | 7 mm | – | – | 9.5 mm
16 | – | – | – | – | inactive | inactive | inactive | inactive | Nc1ccc(Nc2cccc(Cl)c2)c2c(=O)[nH]cnc12 | inactive | – | – | – | – | – | 6.5 mm | 6 mm | 6.5 mm | 6 mm
17 | 417 µg/mL (≈ 900 µM) | 500 µg/mL (≈ 1080 µM) | 500 µg/mL (≈ 1080 µM) | 292 µg/mL (≈ 630 µM) | – | – | – | – | Cc1cccc(Nc2ccc(Nc3c(Cl)c(F)c(C#N)c(F)c3C#N)c3nc[nH]c(=O)c23)c1 | – | – | – | – | – | 9.5 mm | 10 mm | 9.3 mm | 9.8 mm | 10 mm
18 | – | 5.2 µg/mL (≈ 10.5 µM) | 104 µg/mL (≈ 210 µM) | 1 µg/mL (≈ 2.02 µM) | inactive | – | – | – | Cc1cccc(Nc2ccc(Nc3c(Cl)c(Cl)c(C#N)c(Cl)c3C#N)c3nc[nH]c(=O)c23)c1 | – | – | – | – | – | 10 mm | 10 mm | 10.3 mm | 9.7 mm | 11 mm
19 | 125 µg/mL (≈ 237 µM) | 250 µg/mL (≈ 475 µM) | 167 µg/mL (≈ 316 µM) | 41.7 µg/mL (≈ 79.2 µM) | – | – | – | – | N#Cc1c(Cl)c(Cl)c(Nc2ccccc2Nc2ccc([N+](=O)[O-])c3nc[nH]c(=O)c23)c(C#N)c1Cl | inactive | – | – | – | – | – | 6.7 mm | 7 mm | 7.3 mm | 11.2 mm
20 | 83.4 µg/mL (≈ 168 µM) | 52.1 µg/mL (≈ 105 µM) | 125 µg/mL (≈ 252 µM) | 0.5 µg/mL (≈ 1.01 µM) | – | – | – | – | Cc1ccccc1Nc1ccc(Nc2c(Cl)c(Cl)c(C#N)c(Cl)c2C#N)c2nc[nH]c(=O)c12 | inactive | – | – | – | – | – | 9 mm | 12.5 mm | 10 mm | 10.5 mm
21 | – | 15.6 µg/mL (≈ 30.6 µM) | 83.3 µg/mL (≈ 163 µM) | 0.8 µg/mL (≈ 1.57 µM) | inactive | – | – | – | Cc1ccc(Nc2ccc(Nc3c(Cl)c(Cl)c(C#N)c(Cl)c3C#N)c3nc[nH]c(=O)c23)cc1C | – | – | – | – | – | 10 mm | 9.4 mm | 10.8 mm | 8.5 mm | 11 mm
22 | 83.4 µg/mL (≈ 173 µM) | 125 µg/mL (≈ 259 µM) | 250 µg/mL (≈ 519 µM) | 0.5 µg/mL (≈ 1.04 µM) | – | – | – | – | N#Cc1c(Cl)c(Cl)c(Nc2ccc(Nc3ccccc3)c3c(=O)[nH]cnc23)c(C#N)c1Cl | – | – | – | – | – | 10.3 mm | 11.3 mm | 11 mm | 10 mm | 11.7 mm
23 | 500 µg/mL (≈ 1110 µM) | – | – | 500 µg/mL (≈ 1110 µM) | – | inactive | inactive | – | N#Cc1c(F)c(Cl)c(Nc2ccc(Nc3ccccc3)c3c(=O)[nH]cnc23)c(C#N)c1F | – | – | inactive | – | – | 6 mm | 9.5 mm | – | 8.9 mm | 6 mm
24 | 52.1 µg/mL (≈ 105 µM) | 10.4 µg/mL (≈ 21 µM) | 104 µg/mL (≈ 210 µM) | 0.7 µg/mL (≈ 1.41 µM) | – | – | – | – | Cc1ccc(Nc2ccc(Nc3c(Cl)c(Cl)c(C#N)c(Cl)c3C#N)c3nc[nH]c(=O)c23)cc1 | – | – | – | – | – | 9.5 mm | 12 mm | 10.5 mm | 9.3 mm | 11 mm
25 | 208 µg/mL (≈ 450 µM) | 208 µg/mL (≈ 450 µM) | 208 µg/mL (≈ 450 µM) | 52.1 µg/mL (≈ 113 µM) | – | – | – | – | Cc1ccccc1Nc1ccc(Nc2c(Cl)c(F)c(C#N)c(F)c2C#N)c2nc[nH]c(=O)c12 | – | – | – | – | – | 7.5 mm | 9.5 mm | 9.7 mm | 10.3 mm | 10.8 mm
26 | 20.8 µg/mL (≈ 66.8 µM) | 10.4 µg/mL (≈ 33.4 µM) | 20.8 µg/mL (≈ 66.8 µM) | 20.8 µg/mL (≈ 66.8 µM) | – | – | – | – | Cc1ccc(N)c(Nc2ccc([N+](=O)[O-])c3nc[nH]c(=O)c23)c1 | – | – | – | – | – | 13.5 mm | 16.8 mm | 14.7 mm | 5.3 mm | 15 mm
